hERG protect: shields human hERG channel from block by proarrhythmic agents | 310,000 tested, 0.51% active | activation (rescue from dofetilide block), less the hit threshold, % at 10 µM | AID 1511 | CHO-hERG, FluxOR thallium flux, dofetilide IC70 present;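 active = activation above the mean of controls blocked by dofetilide plus 5 SD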;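 note: thallium influx through hERG after potassium depolarization seen as dye fluorescence rise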
Target sequence (Q12809 whole entry, looked up): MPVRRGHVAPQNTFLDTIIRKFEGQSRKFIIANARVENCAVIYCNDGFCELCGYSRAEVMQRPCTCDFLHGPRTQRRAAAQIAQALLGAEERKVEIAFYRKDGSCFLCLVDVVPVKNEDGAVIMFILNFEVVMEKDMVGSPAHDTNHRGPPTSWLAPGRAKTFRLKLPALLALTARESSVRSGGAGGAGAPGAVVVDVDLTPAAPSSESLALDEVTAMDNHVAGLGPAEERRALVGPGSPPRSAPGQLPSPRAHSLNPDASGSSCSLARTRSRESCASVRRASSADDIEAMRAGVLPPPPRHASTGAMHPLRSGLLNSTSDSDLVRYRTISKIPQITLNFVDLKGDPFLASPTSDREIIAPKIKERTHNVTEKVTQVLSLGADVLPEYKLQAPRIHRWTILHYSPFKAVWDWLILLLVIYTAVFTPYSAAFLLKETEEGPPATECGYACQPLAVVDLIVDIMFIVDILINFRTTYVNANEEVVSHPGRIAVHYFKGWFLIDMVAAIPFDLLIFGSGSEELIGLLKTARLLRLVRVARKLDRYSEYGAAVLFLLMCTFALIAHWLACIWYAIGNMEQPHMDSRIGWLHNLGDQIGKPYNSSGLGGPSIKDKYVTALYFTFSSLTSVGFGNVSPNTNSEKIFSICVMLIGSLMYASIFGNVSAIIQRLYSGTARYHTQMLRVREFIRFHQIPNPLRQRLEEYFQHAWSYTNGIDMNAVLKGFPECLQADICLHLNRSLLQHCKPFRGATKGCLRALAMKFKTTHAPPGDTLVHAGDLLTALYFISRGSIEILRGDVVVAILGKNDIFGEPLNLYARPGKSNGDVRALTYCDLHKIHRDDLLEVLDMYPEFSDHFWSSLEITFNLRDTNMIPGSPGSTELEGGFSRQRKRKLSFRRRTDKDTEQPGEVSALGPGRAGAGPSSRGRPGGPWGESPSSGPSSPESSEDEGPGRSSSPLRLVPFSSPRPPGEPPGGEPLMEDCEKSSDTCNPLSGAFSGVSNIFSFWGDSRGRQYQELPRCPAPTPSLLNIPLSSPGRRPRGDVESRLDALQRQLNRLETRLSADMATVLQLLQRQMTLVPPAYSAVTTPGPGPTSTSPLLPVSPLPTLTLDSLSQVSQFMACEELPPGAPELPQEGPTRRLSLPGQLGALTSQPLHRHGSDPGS
KCC2 mod: modulates chloride dependent transport by human KCC2; KCC2 cells, thallium flux FluoZin-2 fluorescence; B-score of Tl+ flux slope (higher = more flux/activation; lower = inhibition) at 10 µM; 190,000 tested, 2.2% active;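 active = thallium flux slope and its plate-corrected score both differing from the plate sample mean at a set confidence after two filtering rounds, in either direction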;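 note: slope of fluorescence scaled to starting intensity during 10 to 20 s after thallium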
AI-2 QS mod: Vibrio harveyi AI-2 quorum sensing modulation; Vibrio harveyi JMH597 AI-2 luminescence/OD600 ratio, 9 h; stronger effect = lower value; strain lacks LuxN and CqsS sensors; 0 = neutral-control median; activity change, % at 7.5 µM; 300,000 tested, 0.4% active; AID 2094; in the data active = activity change below about -75%, passing the limit was not always enough; inconclusive = no clear call, values can overlap the other calls;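 note: luminescence divided by OD600 gain over 9 h not by final OD600 alone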
KCNQ1 act: potentiates or activates the human KCNQ1 potassium channel. P51787. CHO-K1 KCNQ1, thallium flux FluxOR fluorescence; stronger effect = higher value. B-score at 10 µM. 310,000 tested, 0.35% active;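 active = fluorescence ratio B-score, a plate-corrected score, at least three library SD, with initial intensity B-score within 5 SD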
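assay system = CHO-K1 cells stably expressing KCNQ1 | medium = assay buffer, equal DMSO in all wells | timing = 37 °C overnight plating, 90-min dark dye load, 20-min compound pretreatment | measured by = kinetic FluxOR thallium fluorescence, 10-s 1-Hz baseline, 110-s post-stimulus read | measure = fluorescence change relative to baseline, converted to B score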
SUMO Mot1 rescue: SUMOylation pathway inhibition by Mot1-301 growth rescue; 320,000 tested, 1% active; growth rescue, % at 18.8 µM; S. cerevisiae Mot1-301 growth rescue, ATP luminescence, 38.5C; percent above DMSO median, 100 means doubled;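 active = every valid replicate shows activation above 250% relative to neutral control wells; inactive = the rest, any valid replicate at or below 250%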;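 note: OY570 slx delta 5 strain wells were the positive control but not used for scaling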
KCNQ1 inh: inhibitors of human KCNQ1 potassium channel; CHO-K1 KCNQ1, FluxOR thallium flux fluorescence; stronger effect = higher value; B-score at 10 µM; 310,000 tested, 1.3% active;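 active = compounds whose thallium flux B-score, printed positive for inhibition, exceeds three library SD while starting fluorescence stays within three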;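 note: channel opened by potassium depolarization with thallium stimulus after 20 min compound exposure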
KCC2 secondary: confirmation of human KCC2 transport modulators; 3,700 tested, 15% active; normalised thallium flux (F/F0 slope) at 10 µM; shares compounds with KCC2 mod; AID 1713; HEK293-KCC2, thallium flux, FluoZin2 fluorescence; stronger effect = higher value;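 active = thallium flux slope above the same plate's solvent-only control mean plus 3 SD; inconclusive = the two replicate wells disagree; inactive = no significant difference from solvent-only control wells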
KCC2 bumet counter: thallium flux persisting under bumetanide in KCC2 cells, counter-screen secondary assay. shares compounds with KCC2 mod. HEK293-KCC2 + bumetanide/ouabain, thallium flux FluoZin2; stronger effect = higher value. normalized thallium flux at 10 µM. 3,700 tested, 49% active. AID 1714;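 active = thallium entry rate above the same plate's blocked-transporter control wells by more than 3 SD; inconclusive = the two repeat wells disagree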;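 note: raw slope of fluorescence over initial fluorescence between 10 and 20 s after thallium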
KCC2 sec2: confirmation of human KCC2 transport modulators. shares compounds with KCC2 mod. HEK293-KCC2, thallium flux FluoZin2 fluorescence; actives lie on both sides; F/F0 rise rate, 10–20 s post-thallium. normalized thallium flux at 10 µM. 3,700 tested, 23% active. AID 1715;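 active = thallium flux slope more than 3 SD above or below the plate's solvent-only control mean, mostly below; inconclusive = the two repeat wells disagreed; inactive = no significant shift from solvent-only controls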;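 note: raw slope with 0.1% DMSO as baseline and bumetanide as block control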
HEK293 Tl flux: parental HEK flux effect, counter-screen; shares compounds with KCC2 mod; HEK293 parental cells, thallium flux FluoZin2, ouabain; baseline-ratio fluorescence slope, 10–20 s after thallium; thallium flux rate (normalised fluorescence) at 10 µM; 3,700 tested, 46% active; AID 1716;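 active = thallium flux rate significantly above the same plate's solvent-only control wells, beyond their mean plus 3 SD; inconclusive = the two replicate wells gave conflicting results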
KCC2 ouabain: KCC2 (human) modulation, ouabain retest; shares compounds with KCC2 mod; HEK293-KCC2, thallium flux FluoZin2 fluorescence; bidirectional: low = inhibitor, high = activator; raw Tl+ flux slope (below DMSO = inhibition, above = activation) at 10 µM; 3,700 tested, 48% active; AID 1717;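 active = thallium flux slope beyond 3 SD from same-plate DMSO control mean in most replicates, usually higher, sometimes lower; inconclusive = repeat tests gave conflicting results; inactive = no significant difference from controls in most replicates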;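 note: slope of initial-normalized fluorescence between seconds 10 and 20 after thallium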
HEK293 Tl flux2: counter-screen for KCC2 modulators: effect in parental HEK293 cells; shares compounds with KCC2 mod; 3,700 tested, 33% active; thallium flux slope at 10 µM; thallium flux FluoZin-2 fluorescence slope;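 active = thallium flux slope above the same plate's solvent-control mean plus 3 SD in both duplicate wells; inconclusive = duplicate wells that disagreed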;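 note: run without ouabain in cells lacking the KCC2 cotransporter; slope of fluorescence scaled to its starting value between 10 and 20 s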
* marks the source's active call; other numbers are inactive results. Only some compounds are listed: those with a hit (about 4.2% of all), similar ones and a draw of the others.

Screening S=c1[nH]cnc2scc(-c3ccc(Cl)cc3)c12 returned hERG protect 23*, KCC2 mod 181*, AI-2 QS mod -6, KCNQ1 act 19*, SUMO Mot1 rescue 40, KCNQ1 inh inactive, KCC2 secondary 0.063*, KCC2 bumet counter 0.17*, KCC2 sec2 0.058*, HEK293 Tl flux inconclusive, KCC2 ouabain 0.12* and HEK293 Tl flux2 0.062*.
For Cc1c(C(=O)NC2CCCCC2)sc2ncnc(N3CCN(c4ccccc4)CC3)c12 the results were hERG protect -10, AI-2 QS mod 10, KCNQ1 act inactive, SUMO Mot1 rescue -11 and KCNQ1 inh inactive.
For Cc1cccc(C(=O)Nc2cccc(C(=O)N3CCOCC3)c2)c1 the results were hERG protect -4, KCC2 mod 4.3*, AI-2 QS mod 0, KCNQ1 act inactive, SUMO Mot1 rescue -12, KCNQ1 inh inactive, KCC2 secondary 0.017, KCC2 bumet counter 0.0047, KCC2 sec2 0.032, HEK293 Tl flux 0.0078, KCC2 ouabain 0.018 and HEK293 Tl flux2 0.01.
Screening O=C(Oc1ccc2ccccc2c1Cl)N1CCCC1 returned hERG protect -10, AI-2 QS mod 59, KCNQ1 act inactive, SUMO Mot1 rescue 7, KCNQ1 inh inactive, KCC2 secondary 0.0062, KCC2 bumet counter 0.0053, KCC2 sec2 0.029, HEK293 Tl flux 0.0063, KCC2 ouabain 0.015* and HEK293 Tl flux2 0.0094.
Screening CCOC(=O)c1sc(NNC(=O)c2ccc(F)cc2)nc1C returned hERG protect -13, KCC2 mod 11*, AI-2 QS mod -7, KCNQ1 act inactive, SUMO Mot1 rescue 4, KCNQ1 inh inactive, KCC2 secondary 0.015*, KCC2 bumet counter 0.024*, KCC2 sec2 0.038, HEK293 Tl flux inconclusive, KCC2 ouabain 0.03* and HEK293 Tl flux2 inconclusive.
`C=CCN1C(=O)/C(=C\C=C2\N(C)c3ccccc3C2(C)C)SC1=S` gave hERG protect -10, KCC2 mod inactive, AI-2 QS mod 29, KCNQ1 act inactive, SUMO Mot1 rescue 3 and KCNQ1 inh inactive.
CCCCNC(=O)c1ccc2c(=O)n(CCCOCC)c(=S)[nH]c2c1 was read as hERG protect -12, KCC2 mod 0.24, AI-2 QS mod 7, KCNQ1 act inactive, SUMO Mot1 rescue 1 and KCNQ1 inh inactive.
`COc1ccc(-c2nnc(SCC(=O)Nc3ncc(C)s3)n2-c2ccccc2)cc1OC` gave hERG protect -6, KCC2 mod 0.35, AI-2 QS mod 14, KCNQ1 act inactive, SUMO Mot1 rescue -28 and KCNQ1 inh inactive.
For Clc1ccc2nc(C3CCN(Cc4nnnn4C4CCCCC4)CC3)[nH]c2c1 the results were hERG protect -13, KCC2 mod -4.4*, AI-2 QS mod 27, KCNQ1 act inactive, SUMO Mot1 rescue 38, KCNQ1 inh inactive, KCC2 secondary 0.007, KCC2 bumet counter 0.0061, KCC2 sec2 0.028, HEK293 Tl flux 0.0065, KCC2 ouabain inconclusive and HEK293 Tl flux2 0.01.
Screening S=c1[nH]c(-c2ccccc2)cn1/N=C/c1cccs1 returned hERG protect -11, KCC2 mod 18*, AI-2 QS mod 9, KCNQ1 act inactive, SUMO Mot1 rescue -7, KCNQ1 inh inactive, KCC2 secondary 0.023*, KCC2 bumet counter 0.036*, KCC2 sec2 0.033, HEK293 Tl flux 0.016*, KCC2 ouabain 0.029* and HEK293 Tl flux2 0.016*.
For CCCCCCCC(=O)NNC(=O)c1c(O)c2ccccc2n(CC)c1=O the results were hERG protect -6, KCC2 mod 11*, AI-2 QS mod 33, KCNQ1 act inactive, SUMO Mot1 rescue -14, KCNQ1 inh inactive, KCC2 secondary 0.0052, KCC2 bumet counter 0.016*, KCC2 sec2 0.033, HEK293 Tl flux 0.017*, KCC2 ouabain inconclusive and HEK293 Tl flux2 0.019*.
For CC1Cc2ccccc2N1C(=O)CCS(=O)(=O)c1ccc2c(c1)NC(=O)CS2 (configuration not stated) the results were hERG protect -9, AI-2 QS mod 11, KCNQ1 act inactive, SUMO Mot1 rescue -6 and KCNQ1 inh inactive.
O=C(Cn1cnc([N+](=O)[O-])n1)c1ccc(O)c(O)c1 was read as hERG protect -3, AI-2 QS mod -5, KCNQ1 act inactive, SUMO Mot1 rescue 105 and KCNQ1 inh inactive.
Screening CC(OC(=O)c1nn(C)c(=O)c2ccccc12)C(=O)Nc1ccc(S(N)(=O)=O)cc1 (configuration not stated) returned hERG protect -11, AI-2 QS mod 8, KCNQ1 act inactive, SUMO Mot1 rescue -6 and KCNQ1 inh inactive.
C=C(C)c1ccccc1 was read as SUMO Mot1 rescue -13.
`O=C(CCN1CCCC1=O)NC1CCCc2c1cnn2-c1ccc(F)cc1F` (configuration not stated) gave hERG protect -11, AI-2 QS mod 4, KCNQ1 act inactive, SUMO Mot1 rescue -11 and KCNQ1 inh inactive.
Screening Cn1c(=O)c2c(O)c(Cc3ccccc3)c(=O)[nH]c2n(C)c1=O returned hERG protect -5, KCC2 mod 1, AI-2 QS mod 19, KCNQ1 act inactive, SUMO Mot1 rescue 19 and KCNQ1 inh inactive.

Screening data from PubChem.
